{"source": "ChEMBL document CHEMBL3792280", "about": "“Design and synthesis of novel quinoxaline derivatives as potential candidates for treatment of multidrug-resistant and latent tuberculosis” (Bioorg Med Chem Lett, 2016)", "key": {"[1]": {"test_system": "Mycobacterium tuberculosis", "assay": "Antimicrobial activity against Mycobacterium tuberculosis H37Rv ATCC 27294 incubated for 7 days by BacTiter-Glo cell viability assay", "type": "functional, organism-based", "details": "for MIC: H37Rv ATCC 27294, 168 h; for IC50 / IC90: H37Rv ATCC 27294, BacTiter-Glo, 168 h"}, "J774 [2]": {"test_system": "J774", "assay": "Cytotoxicity against mouse J774 cells assessed as cell viability at 10 times MIC by MTT assay relative to control", "type": "cell-based"}, "[3]": {"test_system": "Mycobacterium tuberculosis", "assay": "Antimicrobial activity against Mycobacterium tuberculosis H37Rv ATCC 27294 infected in mouse J774 cells assessed as log reduction in bacterial burden at 10 times lower MIC measured 7 days postinfection relative to control", "type": "functional", "procedure,_shortened": "(§1)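 Macrophages infected with H37Rv and treated at three concentrations 10-fold apart, chosen from the primary-screen H37Rv data. The middle concentration brackets the reported MIC, with the others ten-fold below and ten-fold above it. Read-out is log-reduction of intracellular bacterial burden.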"}, "[4]": {"test_system": "Mycobacterium tuberculosis", "assay": "Antimicrobial activity against Mycobacterium tuberculosis H37Rv SRI 1345 assessed as growth inhibition at MIC after 7 days", "type": "functional", "procedure,_shortened": "(§2)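 MIC in µg/mL, retested on susceptible H37Rv (SRI 1345) in the same panel as single-drug-resistant strains: isoniazid-, rifampin- and ofloxacin-resistant. Percent inhibition recorded at the MIC concentration. Ratio taken as MIC H37Rv / MIC resistant strain.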"}, "[5]": {"test_system": "Mycobacterium tuberculosis", "assay": "Antimicrobial activity against non-replicating Mycobacterium tuberculosis H37Rv SRI 1345 assessed as inhibition of visual growth incubated for 7 days under anaerobic condition by low oxygen recovery assay", "type": "functional", "details": "H37Rv SRI 1345, 168 h"}, "[6]": {"test_system": "Mycobacterium tuberculosis", "assay": "Antimicrobial activity against Mycobacterium tuberculosis H37Rv ATCC 27294 infected in mouse J774 cells assessed as log reduction in bacterial burden at MIC measured 7 days postinfection relative to control", "type": "functional", "procedure,_shortened": "as §1"}, "[7]": {"test_system": "Mycobacterium tuberculosis", "assay": "Antimicrobial activity against Mycobacterium tuberculosis H37Rv ATCC 27294 infected in mouse J774 cells assessed as log reduction in bacterial burden at 10 times MIC measured 7 days postinfection relative to control", "type": "functional", "procedure,_shortened": "as §1"}, "[8]": {"test_system": "Mycobacterium tuberculosis", "assay": "Antimicrobial activity against Mycobacterium tuberculosis H37Rv ATCC 27294 infected in mouse J774 cells assessed as growth inhibition at 10 times lower MIC measured 7 days postinfection", "type": "functional", "procedure,_shortened": "as §1"}, "J774 [9]": {"test_system": "J774", "assay": "Cytotoxicity against mouse J774 cells assessed as cell viability at MIC by MTT assay relative to control", "type": "cell-based"}, "J774 [10]": {"test_system": "J774", "assay": "Cytotoxicity against mouse J774 cells assessed as cell viability at 10 times lower MIC by MTT assay relative to control", "type": "cell-based"}, "[11]": {"test_system": "Mycobacterium tuberculosis", "assay": "Antimicrobial activity against Mycobacterium tuberculosis H37Rv ATCC 27294 infected in mouse J774 cells assessed as log reduction in bacterial burden at 10 times lower MIC measured 7 days postinfection relative to rifampicin", "type": "functional", "procedure,_shortened": "as §1"}, "[12]": {"test_system": "Mycobacterium tuberculosis", "assay": "Antimicrobial activity against Mycobacterium tuberculosis H37Rv SRI 1345 after 7 days", "type": "functional", "details": "H37Rv SRI 1345, 168 h", "procedure,_shortened": "as §2"}, "[13]": {"test_system": "Mycobacterium tuberculosis", "assay": "Antimicrobial activity against Mycobacterium tuberculosis H37Rv SRI 1345 assessed as inhibition of visual growth after 18 to 24 hrs", "type": "functional", "details": "read-out: MBC99.9"}, "[14]": {"test_system": "Mycobacterium tuberculosis", "assay": "Ratio of MIC for Mycobacterium tuberculosis H37Rv SRI 1345 to MIC for non-replicating Mycobacterium tuberculosis H37Rv SRI 1345", "type": "functional", "procedure,_shortened": "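Non-replicating bacilli tested by Low Oxygen Recovery Assay (LORA); ratio computed as MIC H37Rv / LORA MIC.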"}, "[15]": {"test_system": "Mycobacterium tuberculosis", "assay": "Ratio of MBC for Mycobacterium tuberculosis H37Rv SRI 1345 to MIC for Mycobacterium tuberculosis H37Rv SRI 1345", "type": "functional", "procedure,_shortened": "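MBC read from colony-forming unit counts; ratio computed as MBC / MIC against H37Rv.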"}}}
{"compound": "O=C(c1ccc(F)cc1)c1c(C(F)(F)F)[n+]([O-])c2cc(F)c(F)cc2[n+]1[O-]", "values": [{"measurement": "MIC", "setting": "[1]", "value": 12.5, "unit": "µM"}, {"measurement": "IC50", "setting": "[1]", "value": 5.2, "unit": "µM"}, {"measurement": "IC90", "setting": "[1]", "value": 8, "unit": "µM"}]}
{"compound": "O=C(c1ccc(F)cc1)c1c(C(F)(F)F)[n+]([O-])c2ccc(Cl)cc2[n+]1[O-]", "values": [{"measurement": "MIC", "setting": "[1]", "value": 6.2, "unit": "µM"}, {"measurement": "IC50", "setting": "[1]", "value": 3.7, "unit": "µM"}, {"measurement": "IC90", "setting": "[1]", "value": 4.5, "unit": "µM"}]}
{"compound": "O=C(c1ccc(F)cc1)c1c(C(F)(F)F)[n+]([O-])c2ccc(F)cc2[n+]1[O-]", "values": [{"measurement": "MIC", "setting": "[1]", "value": 6.2, "unit": "µM"}, {"measurement": "IC50", "setting": "[1]", "value": 3.1, "unit": "µM"}, {"measurement": "IC90", "setting": "[1]", "value": 4, "unit": "µM"}]}
{"compound": "O=C(c1ccco1)c1c(C(F)(F)F)nc2cc(Cl)c(N3CCOCC3)cc2[n+]1[O-]", "values": [{"measurement": "IC50", "setting": "[1]", "value": "> 100", "unit": "µM"}, {"measurement": "IC90", "setting": "[1]", "value": "> 100", "unit": "µM"}]}
{"compound": "O=C(c1ccc(F)cc1)c1c(C(F)(F)F)[n+]([O-])c2cc(Cl)c(Cl)cc2[n+]1[O-]", "values": [{"measurement": "MIC", "setting": "[1]", "value": 6.2, "unit": "µM"}, {"measurement": "IC50", "setting": "[1]", "value": 3.6, "unit": "µM"}, {"measurement": "IC90", "setting": "[1]", "value": 4.5, "unit": "µM"}]}
{"compound": "CC(=O)c1c(C(F)(F)F)[n+]([O-])c2cc(F)c(N3CCC(N4CCOCC4)CC3)cc2[n+]1[O-]", "values": [{"measurement": "MIC", "setting": "[1]", "value": 12.5, "unit": "µM"}, {"measurement": "IC50", "setting": "[1]", "value": 4, "unit": "µM"}, {"measurement": "IC90", "setting": "[1]", "value": 7.2, "unit": "µM"}]}
{"compound": "CC(=O)c1c(C(F)(F)F)[n+]([O-])c2cc(N3CCCCC3)c(N3CCCCC3)cc2[n+]1[O-]", "values": [{"measurement": "MIC", "setting": "[1]", "value": 6.2, "unit": "µM"}, {"measurement": "IC50", "setting": "[1]", "value": 2.2, "unit": "µM"}, {"measurement": "IC90", "setting": "[1]", "value": 4.6, "unit": "µM"}]}
{"compound": "CCOC(=O)c1c(C(F)(F)F)nc2cc(Cl)c(N3CCOCC3)cc2[n+]1[O-]", "values": [{"measurement": "IC50", "setting": "[1]", "value": "> 100", "unit": "µM"}, {"measurement": "IC90", "setting": "[1]", "value": "> 100", "unit": "µM"}]}
{"compound": "CC(=O)c1c(C(F)(F)F)[n+]([O-])c2cc(F)c(N3CCCCC3)cc2[n+]1[O-]", "values": [{"measurement": "Activity", "setting": "J774 [2]", "value": 65, "unit": "%"}, {"measurement": "log reduction in bacterial burden", "setting": "[3]", "value": 1.74}, {"measurement": "growth inhibition (GI)", "setting": "[4]", "value": 78, "unit": "%"}, {"measurement": "MIC", "setting": "[5]", "value": "> 8", "unit": "µg/mL"}, {"measurement": "log reduction in bacterial burden", "setting": "[6]", "value": 1.5}, {"measurement": "log reduction in bacterial burden", "setting": "[7]", "value": 2.66}, {"measurement": "growth inhibition (GI)", "setting": "[8]", "value": ">90", "unit": "%"}, {"measurement": "Activity", "setting": "J774 [9]", "value": 53, "unit": "%"}, {"measurement": "Activity", "setting": "J774 [10]", "value": 83, "unit": "%"}, {"measurement": "MIC", "setting": "[1]", "value": 1.6, "unit": "µM"}, {"measurement": "IC50", "setting": "[1]", "value": 1, "unit": "µM"}, {"measurement": "IC90", "setting": "[1]", "value": 1.5, "unit": "µM"}, {"measurement": "Log reduction in bacterial burden relative to rifampicin", "setting": "[11]", "value": 3}, {"measurement": "MIC", "setting": "[12]", "value": 1, "unit": "µg/mL"}]}
{"compound": "CC(=O)c1c(C(F)(F)F)[n+]([O-])c2cc(F)c(N3CCC(O)CC3)cc2[n+]1[O-]", "values": [{"measurement": "MIC", "setting": "[1]", "value": 12.5, "unit": "µM"}, {"measurement": "IC50", "setting": "[1]", "value": 5.4, "unit": "µM"}, {"measurement": "IC90", "setting": "[1]", "value": 10.7, "unit": "µM"}]}
{"compound": "COC(=O)c1c(C(F)(F)F)[n+]([O-])c2ccc(N3CCN(c4ccc(F)cc4)CC3)cc2[n+]1[O-]", "values": [{"measurement": "Activity", "setting": "J774 [2]", "value": 47, "unit": "%"}, {"measurement": "MBC", "setting": "[13]", "value": 4, "unit": "µg/mL"}, {"measurement": "log reduction in bacterial burden", "setting": "[3]", "value": 1.43}, {"measurement": "Ratio", "setting": "[14]", "value": 4}, {"measurement": "growth inhibition (GI)", "setting": "[4]", "value": 78, "unit": "%"}, {"measurement": "MIC", "setting": "[5]", "value": 0.375, "unit": "µg/mL"}, {"measurement": "log reduction in bacterial burden", "setting": "[6]", "value": 1.41}, {"measurement": "Ratio", "setting": "[15]", "value": 2.6}, {"measurement": "log reduction in bacterial burden", "setting": "[7]", "value": 3.86}, {"measurement": "growth inhibition (GI)", "setting": "[8]", "value": ">90", "unit": "%"}, {"measurement": "Activity", "setting": "J774 [9]", "value": 64, "unit": "%"}, {"measurement": "Activity", "setting": "J774 [10]", "value": 60, "unit": "%"}, {"measurement": "MIC", "setting": "[1]", "value": 1.6, "unit": "µM"}, {"measurement": "IC50", "setting": "[1]", "value": 0.5, "unit": "µM"}, {"measurement": "IC90", "setting": "[1]", "value": 0.8, "unit": "µM"}, {"measurement": "Log reduction in bacterial burden relative to rifampicin", "setting": "[11]", "value": 3}, {"measurement": "MIC", "setting": "[12]", "value": 1.5, "unit": "µg/mL"}]}
{"compound": "Cc1c(C(=O)/C=C/c2ccccc2)[n+]([O-])c2cc(Cl)ccc2[n+]1[O-]", "values": [{"measurement": "Activity", "setting": "J774 [2]", "value": 26, "unit": "%"}, {"measurement": "log reduction in bacterial burden", "setting": "[3]", "value": 2.11}, {"measurement": "growth inhibition (GI)", "setting": "[4]", "value": 80, "unit": "%"}, {"measurement": "log reduction in bacterial burden", "setting": "[6]", "value": 1.68}, {"measurement": "log reduction in bacterial burden", "setting": "[7]", "value": 1.76}, {"measurement": "growth inhibition (GI)", "setting": "[8]", "value": ">99", "unit": "%"}, {"measurement": "Activity", "setting": "J774 [9]", "value": 81, "unit": "%"}, {"measurement": "Activity", "setting": "J774 [10]", "value": 70, "unit": "%"}, {"measurement": "MIC", "setting": "[1]", "value": 3.1, "unit": "µM"}, {"measurement": "IC50", "setting": "[1]", "value": 1.5, "unit": "µM"}, {"measurement": "IC90", "setting": "[1]", "value": 1.7, "unit": "µM"}, {"measurement": "Log reduction in bacterial burden relative to rifampicin", "setting": "[11]", "value": 3}]}
{"compound": "Cc1c(C(=O)/C=C/c2ccc([N+](=O)[O-])s2)[n+]([O-])c2cc(Cl)c(Cl)cc2[n+]1[O-]", "values": [{"measurement": "IC50", "setting": "[1]", "value": "> 100", "unit": "µM"}, {"measurement": "IC90", "setting": "[1]", "value": "> 100", "unit": "µM"}]}
{"compound": "Cc1c(C(=O)/C=C/c2ccc([N+](=O)[O-])s2)[n+]([O-])c2ccccc2[n+]1[O-]", "values": [{"measurement": "IC50", "setting": "[1]", "value": "> 100", "unit": "µM"}, {"measurement": "IC90", "setting": "[1]", "value": "> 100", "unit": "µM"}]}
{"compound": "Cc1ccc2c(c1)[n+]([O-])c(C(=O)/C=C/c1ccc([N+](=O)[O-])o1)c(C)[n+]2[O-]", "values": [{"measurement": "MIC", "setting": "[1]", "value": 50, "unit": "µM"}, {"measurement": "IC50", "setting": "[1]", "value": 29.7, "unit": "µM"}, {"measurement": "IC90", "setting": "[1]", "value": 38.1, "unit": "µM"}]}
